Data: ChEMBL document CHEMBL2331184, “The synthesis and SAR of calcitonin gene-related peptide (CGRP) receptor antagonists derived from tyrosine surrogates. Part 2” (Bioorg Med Chem Lett, 2013)
Active and inactive are the calls of the source. No cut-off for these calls is given here.

Target: Calcitonin gene-related peptide type 1 receptor (Homo sapiens, UniProt O60894+Q16602)
Experiment: Binding affinity to CGRP receptor (unknown origin)
Conditions: not given

Calcitonin gene-related peptide type 1 receptor, sequence (Q16602 whole entry, one chain of several): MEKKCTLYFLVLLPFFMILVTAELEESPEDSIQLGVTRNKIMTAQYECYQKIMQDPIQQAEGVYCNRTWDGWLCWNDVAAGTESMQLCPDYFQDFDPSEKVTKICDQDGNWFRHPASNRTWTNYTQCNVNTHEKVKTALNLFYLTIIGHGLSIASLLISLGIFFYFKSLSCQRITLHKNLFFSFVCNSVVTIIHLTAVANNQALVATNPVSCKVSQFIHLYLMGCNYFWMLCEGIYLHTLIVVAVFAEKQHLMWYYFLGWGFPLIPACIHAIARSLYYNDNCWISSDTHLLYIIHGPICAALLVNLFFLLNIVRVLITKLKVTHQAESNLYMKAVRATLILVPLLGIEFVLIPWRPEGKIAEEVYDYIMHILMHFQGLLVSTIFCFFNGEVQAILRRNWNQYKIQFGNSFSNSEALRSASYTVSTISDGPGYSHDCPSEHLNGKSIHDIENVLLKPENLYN

Row | SMILES | Ki [nM]
1 | O=C(N[C@H](Cc1cc(Cl)c2[nH]c(=O)oc2c1)C(=O)N1CCC(N2CCCCC2)CC1)N1CCC(N2Cc3ccccc3NC2=O)CC1 | 0.039
2 | Cc1cc(C[C@H](NC(=O)N2CCC(N3Cc4ccccc4NC3=O)CC2)C(=O)N2CCC(N3CCCCC3)CC2)cc2cn[nH]c12 | 27
3 | CCc1cc(CC(NC(=O)N2CCC(N3Cc4ccccc4NC3=O)CC2)C(=O)N2CCC(N3CCCCC3)CC2)cc2cn[nH]c12 (racemic) | 0.005
4 | O=C(N[C@H](Cc1cc(I)c2[nH]c(=O)oc2c1)C(=O)N1CCC(N2CCCCC2)CC1)N1CCC(N2Cc3ccccc3NC2=O)CC1 | 0.055
5 | CC(C)c1cc(CC(NC(=O)N2CCC(N3Cc4ccccc4NC3=O)CC2)C(=O)N2CCC(N3CCCCC3)CC2)cc2cn[nH]c12 (racemic) | 0.22
6 | Cc1cc(C[C@@H](NC(=O)N2CCC(N3Cc4ccccc4NC3=O)CC2)C(=O)N2CCC(N3CCCCC3)CC2)cc2[nH]nnc12 | 0.015

Target: T1, Nuclear receptor subfamily 1 group I member 2 (Homo sapiens, UniProt O75469)
T1 sequence (O75469 whole entry): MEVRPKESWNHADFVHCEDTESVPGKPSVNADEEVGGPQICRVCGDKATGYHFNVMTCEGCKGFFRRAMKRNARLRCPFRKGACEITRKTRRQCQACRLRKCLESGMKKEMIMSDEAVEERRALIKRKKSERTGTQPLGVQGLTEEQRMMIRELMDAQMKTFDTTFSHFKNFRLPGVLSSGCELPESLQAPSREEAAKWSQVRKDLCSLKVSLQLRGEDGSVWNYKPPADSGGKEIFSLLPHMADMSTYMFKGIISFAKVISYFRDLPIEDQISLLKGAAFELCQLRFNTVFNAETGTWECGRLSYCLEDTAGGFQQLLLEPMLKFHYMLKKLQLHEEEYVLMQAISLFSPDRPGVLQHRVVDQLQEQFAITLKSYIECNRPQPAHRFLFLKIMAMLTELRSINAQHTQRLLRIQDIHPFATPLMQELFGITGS
Experiment: Activation of PXR (unknown origin)
Conditions: not given

Row | SMILES | Activity
7 | Cc1cc(C[C@@H](NC(=O)N2CCC(N3Cc4ccccc4NC3=O)CC2)C(=O)N2CCC(N3CCCCC3)CC2)cc2cn[nH]c12.Cl | Not Active

System: not listed separately
Experiment: Bioavailability in rabbit at 0.6 mg/kg administered intranasally
Assay type: ADME, organism-based, Oryctolagus cuniculus
Conditions: in vivo, inhaled or intranasal
Procedure, shortened: (§1)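 Rabbits were dosed intranasally with a spray of a 10 mg/mL aqueous solution of the HCl salt, at 0.6 mg/kg. […] Intranasal bioavailability was derived from these plasma levels.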

Row | SMILES | bioavailability [%]
8 | Cc1cc(C[C@@H](NC(=O)N2CCC(N3Cc4ccccc4NC3=O)CC2)C(=O)N2CCC(N3CCCCC3)CC2)cc2cn[nH]c12.Cl | 42

Target: Calcitonin gene-related peptide type 1 receptor (Homo sapiens) (UniProt Q16602)
Sequence (Q16602 whole entry): as the sequence (Q16602 whole entry, one chain of several) above
Experiment: Antagonist activity at CGRP receptor in human SK-N-MC cells assessed as inhibition of […]-induced cAMP production
Assay type: functional, cell-based
Conditions: not given
Procedure, shortened: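 Concentration-dependent inhibition of CGRP-stimulated cAMP production measured in SK-N-MC cells expressing the human CGRP receptor. Value reported as EC50.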

Row | SMILES | inhibition
9 | O=C(N[C@H](Cc1ccc2[nH]ncc2c1)C(=O)N1CCC(N2CCCCC2)CC1)N1CCC(N2Cc3ccccc3NC2=O)CC1 | Active
10 | Cc1cc(C[C@@H](NC(=O)N2CCC(N3Cc4ccccc4NC3=O)CC2)C(=O)N2CCC(N3CCCCC3)CC2)cc2nn[nH]c12 | Active
11 | O=C(N[C@H](Cc1cc(Cl)c2[nH]c(=O)oc2c1)C(=O)N1CCC(N2CCCCC2)CC1)N1CCC(N2Cc3ccccc3NC2=O)CC1 | Active
12 | Cc1cc(C[C@H](NC(=O)N2CCC(N3Cc4ccccc4NC3=O)CC2)C(=O)N2CCC(N3CCCCC3)CC2)cc2cn[nH]c12 | Active
13 | Cc1cc(C[C@@H](NC(=O)N2CCC(N3Cc4ccccc4NC3=O)CC2)C(=O)N2CCC(N3CCCCC3)CC2)cc2cn[nH]c12 | Active
14 | CCc1cc(CC(NC(=O)N2CCC(N3Cc4ccccc4NC3=O)CC2)C(=O)N2CCC(N3CCCCC3)CC2)cc2cn[nH]c12 (racemic) | Active
15 | O=C(N[C@H](Cc1cc(I)c2[nH]c(=O)oc2c1)C(=O)N1CCC(N2CCCCC2)CC1)N1CCC(N2Cc3ccccc3NC2=O)CC1 | Active
16 | CC(C)c1cc(CC(NC(=O)N2CCC(N3Cc4ccccc4NC3=O)CC2)C(=O)N2CCC(N3CCCCC3)CC2)cc2cn[nH]c12 (racemic) | Active

Target: T2, Cytochrome P450 3A4 (Homo sapiens, UniProt P08684)
T2 sequence (P08684 whole entry): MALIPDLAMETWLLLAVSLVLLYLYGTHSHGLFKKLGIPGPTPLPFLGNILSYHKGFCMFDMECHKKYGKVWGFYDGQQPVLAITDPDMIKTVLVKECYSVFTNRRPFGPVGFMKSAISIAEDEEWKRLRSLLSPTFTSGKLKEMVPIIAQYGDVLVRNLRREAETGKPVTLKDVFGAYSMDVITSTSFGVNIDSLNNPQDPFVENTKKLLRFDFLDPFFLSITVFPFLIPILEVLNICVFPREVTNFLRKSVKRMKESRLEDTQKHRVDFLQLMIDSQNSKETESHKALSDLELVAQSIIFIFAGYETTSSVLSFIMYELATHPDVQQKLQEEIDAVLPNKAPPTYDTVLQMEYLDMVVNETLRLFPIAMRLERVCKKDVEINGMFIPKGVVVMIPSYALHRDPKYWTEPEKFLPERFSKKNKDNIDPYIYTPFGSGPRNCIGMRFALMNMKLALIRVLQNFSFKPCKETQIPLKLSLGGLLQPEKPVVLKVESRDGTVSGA
Experiment: Inhibition of CYP3A4 (unknown origin) using 7-benzyloxy-resorufin as substrate
Assay type: ADME
Conditions: not given

Row | SMILES | IC50 [nM]
17 | O=C(N[C@H](Cc1cc(Cl)c2[nH]c(=O)oc2c1)C(=O)N1CCC(N2CCCCC2)CC1)N1CCC(N2Cc3ccccc3NC2=O)CC1 | 17000
18 | CCc1cc(CC(NC(=O)N2CCC(N3Cc4ccccc4NC3=O)CC2)C(=O)N2CCC(N3CCCCC3)CC2)cc2cn[nH]c12 (racemic) | 450
19 | O=C(N[C@H](Cc1cc(I)c2[nH]c(=O)oc2c1)C(=O)N1CCC(N2CCCCC2)CC1)N1CCC(N2Cc3ccccc3NC2=O)CC1 | 5500
20 | CC(C)c1cc(CC(NC(=O)N2CCC(N3Cc4ccccc4NC3=O)CC2)C(=O)N2CCC(N3CCCCC3)CC2)cc2cn[nH]c12 (racemic) | 370
21 | Cc1cc(C[C@@H](NC(=O)N2CCC(N3Cc4ccccc4NC3=O)CC2)C(=O)N2CCC(N3CCCCC3)CC2)cc2[nH]nnc12 | 7300

System: not listed separately
Experiment: Reversal of CGRP-induced dilation on human intracranial arteries
Assay type: functional, Artery
Conditions: not given
Procedure, shortened: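 Ex vivo human intracranial artery rings were mounted between two wire hooks on a force transducer to record tone. Rings were precontracted with 10 mM KCl and fully dilated with 1 nM haCGRP. Dilation was then reversed by cumulative half-log additions of antagonist.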

Row | SMILES | EC50 [nM]
22 | O=C(N[C@H](Cc1ccc2[nH]ncc2c1)C(=O)N1CCC(N2CCCCC2)CC1)N1CCC(N2Cc3ccccc3NC2=O)CC1 | 1.2

System: not listed separately
Experiment: Aqueous solubility of the compound at pH 4.0 to 6.2
Assay type: physicochemical
Conditions: aqueous solution

Row | SMILES | solubility [mg/mL]
23 | Cc1cc(C[C@@H](NC(=O)N2CCC(N3Cc4ccccc4NC3=O)CC2)C(=O)N2CCC(N3CCCCC3)CC2)cc2cn[nH]c12.Cl | 13

System: not listed separately
Experiment: Tmax in rabbit at 0.6 mg/kg administered intranasally
Assay type: ADME, organism-based, Oryctolagus cuniculus
Design: dose 0.6 mg/kg
Conditions: in vivo, inhaled or intranasal
Procedure, shortened: as §1

Row | SMILES | Tmax [min]
24 | Cc1cc(C[C@@H](NC(=O)N2CCC(N3Cc4ccccc4NC3=O)CC2)C(=O)N2CCC(N3CCCCC3)CC2)cc2cn[nH]c12.Cl | 10

System: Salmonella typhimurium
Experiment: Genotoxicity in Salmonella typhimurium by Ames test
Assay type: toxicity, organism-based
Conditions: salmonella enterica subsp. enterica serovar typhimurium

Row | SMILES | Activity
25 | Cc1cc(C[C@@H](NC(=O)N2CCC(N3Cc4ccccc4NC3=O)CC2)C(=O)N2CCC(N3CCCCC3)CC2)cc2cn[nH]c12.Cl | Non-toxic

Target: T2, Cytochrome P450 3A4
Experiment: (§2) Inhibition of CYP3A4 (unknown origin) using 7-benzyloxy-4-trifluoromethylcoumarin as substrate
Assay type: ADME
Conditions: not given

Row | SMILES | IC50 [nM]
26 | O=C(N[C@H](Cc1cc(Cl)c2[nH]c(=O)oc2c1)C(=O)N1CCC(N2CCCCC2)CC1)N1CCC(N2Cc3ccccc3NC2=O)CC1 | > 40000
27 | CCc1cc(CC(NC(=O)N2CCC(N3Cc4ccccc4NC3=O)CC2)C(=O)N2CCC(N3CCCCC3)CC2)cc2cn[nH]c12 (racemic) | 25000
28 | O=C(N[C@H](Cc1cc(I)c2[nH]c(=O)oc2c1)C(=O)N1CCC(N2CCCCC2)CC1)N1CCC(N2Cc3ccccc3NC2=O)CC1 | 32000
29 | Cc1cc(C[C@@H](NC(=O)N2CCC(N3Cc4ccccc4NC3=O)CC2)C(=O)N2CCC(N3CCCCC3)CC2)cc2[nH]nnc12 | > 40000

Target: CYP3A4 (Homo sapiens, UniProt P08684)
Sequence (P08684 whole entry): as above
Experiment: as §2
Assay type: ADME
Conditions: probe 7-benzyloxy-4-trifluoromethylcoumarin

Row | SMILES | IC50 [nM]
30 | O=C(N[C@H](Cc1ccc2[nH]ncc2c1)C(=O)N1CCC(N2CCCCC2)CC1)N1CCC(N2Cc3ccccc3NC2=O)CC1 | > 40000
